Compounds with a hit are over-represented: about 3.2% of the library has one in this group of screens.
rRNA inh HTS – reduced GFP signal of wild-type E. coli, primary screen, bacterial rRNA inhibitor project, GFP/RFP fluorescence, OD600, single point | AID 720706, 2013 | GFP signal change (wild-type ribosome), % (concentration not given with the values) | E. coli WT GFP vs humanized-ribosome RFP mutants, 24 h; hits give low values; DMSO median 0, no signal -100 | 1.6% of 350,000 active;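 active = significant combined selectivity score with lowered wild-type GFP, culture density cut under 30%, mutant RFP and density less affected; inactive = any of these conditions unmet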
PfHsp90 yeast 2 – growth inhibition of PfHsp90-expressing yeast, primary screen, antimalarial PfHsp90 inhibitor project, S. cerevisiae, BacTiter-Glo luminescence, single point, set 2; BacTiter-Glo ATP, 48 h; yeast lacking PDR1 and PDR3 efflux regulators; 0.32% of 310,000 active; inhibition, % at 9.4 µM;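 active = every replicate shows inhibition above about 80%, whatever the replicate mean, limit read from the data; inconclusive = mean inhibition reaches the set limit but some replicate falls short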
S100A4 inh HTS – inhibitors of S100A4-myosin IIA peptide binding, primary screen, biochemical, fluorescence polarization, TAMRA-MyoIIA peptide. inhibition, % at 10.7 µM. Protein S100-A4 (Homo sapiens), P26447. 0.14% of 360,000 active;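 active = mean inhibition of at least 70% across replicates, with every replicate also reaching that level; inconclusive = mean inhibition reaches 70% but some replicates fall short; inactive = mean inhibition below 70%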
Target sequence (P26447 whole entry, looked up): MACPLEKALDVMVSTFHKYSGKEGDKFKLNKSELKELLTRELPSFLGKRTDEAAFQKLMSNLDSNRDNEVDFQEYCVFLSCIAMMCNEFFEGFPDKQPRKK
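assay system = human S100A4 monomer with TAMRA-labelled myosin IIA peptide | also added = labelled myosin peptide probe, 5 nM | incubation = 5 min between mix addition and reading | control set = DMSO and TFP controls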
DENV2 CPE – inhibitors of DENV2 cytopathic effect, primary screen, cell-based, plate reader, single concentration. DENV2-infected cells, cytopathic effect rescue. CPE inhibition, % at 9.99 µM. 1.7% of 350,000 active. AID 651640, 2012; in the data active = CPE inhibition above about 20%, passing the limit was not always enough; inconclusive = no clear call, values can overlap the other calls; tested in BHK-21 cells
AF4-AF9 inh – inhibitors of AF4 peptide binding to AF9, primary screen, biochemical, AlphaScreen, biotin-AF4 peptide, FLAG-AF9, single point; inhibition, % at 10 µM; 0.47% of 350,000 active; Protein AF-9 (Homo sapiens), P42568;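 active = every replicate reaching a set inhibition limit, whatever the replicate mean, cut at about 25% in these data; inconclusive = mean inhibition reaches that limit but some replicates miss it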
Target sequence (P42568 whole entry, looked up): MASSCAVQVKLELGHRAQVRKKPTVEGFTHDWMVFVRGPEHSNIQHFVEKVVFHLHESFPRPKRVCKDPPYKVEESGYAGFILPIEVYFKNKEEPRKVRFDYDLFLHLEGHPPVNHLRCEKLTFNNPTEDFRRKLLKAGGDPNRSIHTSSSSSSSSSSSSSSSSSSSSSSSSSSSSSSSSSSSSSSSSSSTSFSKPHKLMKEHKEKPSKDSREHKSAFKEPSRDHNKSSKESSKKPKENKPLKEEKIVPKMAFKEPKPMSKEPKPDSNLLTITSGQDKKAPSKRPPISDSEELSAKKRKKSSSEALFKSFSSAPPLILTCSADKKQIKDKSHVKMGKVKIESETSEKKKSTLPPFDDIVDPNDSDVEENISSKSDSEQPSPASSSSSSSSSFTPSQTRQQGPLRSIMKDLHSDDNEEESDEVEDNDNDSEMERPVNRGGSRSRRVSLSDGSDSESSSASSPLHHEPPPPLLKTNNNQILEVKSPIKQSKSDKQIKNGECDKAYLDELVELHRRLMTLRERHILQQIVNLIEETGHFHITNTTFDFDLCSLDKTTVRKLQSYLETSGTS
Cneo AK release – Cryptococcus neoformans cell lysis inducers, primary screen, AK release luminescence, single concentration; C. neoformans lysis, adenylate kinase release luminescence, 4 h; normalised: neutral wells 0, clomiphene wells 100; lysis activity, % at 15 µM; 0.2% of 360,000 active; AID 651654, 2012;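 active = mean lysis activity across replicates of at least 80%, whatever share of replicates individually reach that level; inactive = mean lysis activity below 80%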
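Signal: Adenylate kinase release luminescence | Assay system: Log-phase Cryptococcus neoformans yeast cells | Input: Cells at 5 × 10^6 per mL | Buffer or medium: Fresh YPD growth medium | Compound: Single dose | Schedule: Static 4 h at 37 °C with compound, 1 h detection | Controls: Clomiphene | Read-out: Luminescence rise reflecting yeast cell lysis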
Of the large screens only hits and unclear results are named; the others gave an inactive call.

CC(C)(C)c1cc(/C=N/O)cc(C(C)(C)C)c1O	none
Cc1cc(C)n2c(NC3CCCCC3)c(-c3ccccn3)nc2n1	DENV2 CPE 29 (no result: PfHsp90 yeast 2, Cneo AK release)
COc1ccccc1NCC(O)COc1ccc(C(C)(C)C)cc1 (configuration not stated)	rRNA inh HTS -39 (no result: Cneo AK release)
CCCCCC(=C/c1ccccc1)/C=N/Nc1ccc(S(=O)(=O)N2CCOCC2)cc1[N+](=O)[O-]	DENV2 CPE 32
CC(C)NC(=O)N1CC[C@H]2[C@@H]1c1cc(C#Cc3cccnc3)ccc1N(C)[C@H]2CO	none (no result: PfHsp90 yeast 2, S100A4 inh HTS, AF4-AF9 inh)
C[C@@H]1CCCCO[C@H](CN(C)S(=O)(=O)c2ccccc2)[C@H](C)CN([C@@H](C)CO)C(=O)c2cc(NC(=O)Nc3ccc(C(F)(F)F)cc3)ccc2O1	DENV2 CPE 23 (no result: PfHsp90 yeast 2)
C[C@H]1CN([C@@H](C)CO)C(=O)Cc2cc(N(C)C)ccc2O[C@@H]1CN(C)S(=O)(=O)c1cccs1	DENV2 CPE inconclusive (no result: PfHsp90 yeast 2)
C[C@@H]1CCCCO[C@@H](CN(C)Cc2ccccc2)[C@@H](C)CN([C@H](C)CO)C(=O)c2cc(NC(=O)c3ccccc3)ccc2O1	DENV2 CPE 100 (no result: PfHsp90 yeast 2, S100A4 inh HTS, AF4-AF9 inh)
COc1ccc(S(=O)(=O)Nc2cccc3c2O[C@@H](CN(C)S(=O)(=O)c2ccc(Cl)cc2)[C@H](C)CN([C@@H](C)CO)C3=O)cc1	none (no result: PfHsp90 yeast 2)
C/C(=N\NC(=O)c1cc(-c2ccc(Br)s2)[nH]n1)c1ccncc1	DENV2 CPE inconclusive
Oc1ccc(C2=NN(c3ccccc3)C(c3ccc(F)cc3)C2)cc1 (configuration not stated)	PfHsp90 yeast 2 120
COc1ccc(S(=O)(=O)N(C)C[C@@H]2Oc3c(NC(=O)Nc4ccc(F)cc4)cccc3C(=O)N([C@@H](C)CO)C[C@@H]2C)cc1	none (no result: PfHsp90 yeast 2, Cneo AK release)
COc1ccc2c3c([nH]c2c1)[C@H](CO)N(C(=O)Nc1ccc(F)cc1)CC31CCN(C(=O)Nc2ccccc2)CC1	DENV2 CPE 21 (no result: PfHsp90 yeast 2, S100A4 inh HTS, Cneo AK release)
Cc1nc2ccn(Cc3ccccc3)c(=O)c2cc1C(=O)N1CCN(c2ccccc2)CC1	DENV2 CPE 26
C[C@H]1CN([C@@H](C)CO)S(=O)(=O)c2ccc(-c3cccc(C#N)c3)cc2O[C@H]1CN(C)Cc1cccc(F)c1	none (no result: PfHsp90 yeast 2)
S=C(c1cn(Cc2ccccc2)c2ccccc12)N1CCOCC1	rRNA inh HTS -29 (no result: Cneo AK release)
C[C@H](CO)N1C[C@H](C)[C@@H](CN(C)C(=O)Nc2cc(F)ccc2F)Oc2cc(-c3cccc(C#N)c3)ccc2S1(=O)=O	none (no result: PfHsp90 yeast 2)
COc1ccc(NC(=O)Nc2ccc3c(c2)C(=O)N([C@H](C)CO)C[C@H](C)[C@H](CN(C)S(=O)(=O)c2cccs2)O3)cc1	none (no result: PfHsp90 yeast 2)
C[C@H](CO)N1C[C@H](C)[C@H](CN(C)S(=O)(=O)c2ccc(F)cc2)Oc2ccc(NC(=O)Cc3ccccc3)cc2CC1=O	none (no result: PfHsp90 yeast 2)
CCOC(=O)CSc1[nH]c2cc(OC)ccc2c1[N+](=O)[O-]	DENV2 CPE 24 (no result: Cneo AK release)
CC(C)NC(=O)N(C)C[C@@H]1Oc2ccc(NC(=O)Nc3ccc(F)cc3)cc2CC(=O)N([C@@H](C)CO)C[C@H]1C	none (no result: PfHsp90 yeast 2)
CCCCCc1cc(=O)oc2c(C(CCN3CCCC(C)C3)c3ccc4c(c3)OCO4)c(OC)cc(OC)c12 (configuration not stated)	none
N#Cc1ccc(C(=O)N2CCC3CC2c2cc(N4CCCCC4)ccc23)cc1 (configuration not stated)	rRNA inh HTS -33 (no result: PfHsp90 yeast 2)
COc1ccc(C(CCN2CCN(c3ccccc3)CC2)c2c(OC)cc(OC)c3c(-c4ccccc4)cc(=O)oc23)cc1 (configuration not stated)	DENV2 CPE 58.9
CCCN1C[C@H](C)[C@H](OC)CN(C)C(=O)c2cc(NS(=O)(=O)c3cn(C)cn3)ccc2OC[C@@H]1C	DENV2 CPE 90 (no result: PfHsp90 yeast 2)
O=C(c1cc(C2CC2)nn1-c1ccccc1)N1CCN(Cc2ccc(Cl)cc2)CC1	none
CCC1NC(=O)c2ccccc2N1c1cccc(Cl)c1 (configuration not stated)	rRNA inh HTS -45.3
COc1cccc(/C=N/N2CCN(c3ccccc3OC)CC2)c1	none (no result: rRNA inh HTS, S100A4 inh HTS, DENV2 CPE, AF4-AF9 inh)
CCC(C)(C)C1CCC(=NNc2nc3ccccc3[nH]2)CC1 (configuration not stated)	none
CC(C)NC(=O)Nc1ccc2c(c1)C(=O)N([C@@H](C)CO)C[C@@H](C)[C@H](CN(C)C(=O)Cc1ccccc1)OCCCC[C@@H](C)O2	Cneo AK release 94.6 (no result: PfHsp90 yeast 2)
COc1ccc(-c2ccc([C@H]3[C@@H](CO)N4C(=O)CNC[C@H]34)cc2)cc1	none (no result: PfHsp90 yeast 2, Cneo AK release)
N#Cc1cnn(-c2ccc([N+](=O)[O-])cc2[N+](=O)[O-])c1N	rRNA inh HTS -7.5 (no result: PfHsp90 yeast 2)
O=C(Nc1ccc(S(=O)(=O)N2CCOCC2)cc1)c1ccc([N+](=O)[O-])o1	rRNA inh HTS -24
O=C(NCCc1ccc(C(F)(F)F)cc1)C1CCC(=O)N(CCc2cccc(F)c2)C1 (configuration not stated)	none
CCOc1ccccc1N1CCN(C(=O)c2cc(S(=O)(=O)N3CCCCC3)ccc2C)CC1	none
CNC(=S)N(CCc1c(C)[nH]c2ccc(OC)cc12)Cc1ccco1	rRNA inh HTS -22.5, AF4-AF9 inh inconclusive
Cc1ccc(S(=O)(=O)Nc2ccc3c(c2)C(=O)N([C@@H](C)CO)C[C@H](C)[C@H](CN(C)Cc2ccccc2)OCCCC[C@@H](C)O3)cc1	none (no result: PfHsp90 yeast 2, S100A4 inh HTS, AF4-AF9 inh)
O=[N+]([O-])c1cc([N+](=O)[O-])c(Oc2ccc(F)cc2)cc1NN1CCCCC1	none
COC(=O)C(Cc1ccccc1)NC(=O)C12CC3CC(CC(C3)C1)C2 (configuration not stated)	rRNA inh HTS -34 (no result: Cneo AK release)
C[C@@H]1CN([C@@H](C)CO)C(=O)Cc2cc(NC(=O)C3CCCCC3)ccc2O[C@H]1CN(C)S(C)(=O)=O	none (no result: PfHsp90 yeast 2)
COCC(=O)Nc1ccc2c(c1)OC[C@@H](C)NC[C@H](C)[C@H](OC)CN(C)C2=O	DENV2 CPE 30.0 (no result: PfHsp90 yeast 2)
